From ChEMBL document CHEMBL1921730, “The anti-malarial activity of bivalent imidazolium salts” (Bioorg Med Chem, 2011)
Activity calls are given as the source filed them. The calls are words filed in the database; no cut-off is given here.

Legend:
Plasmodium falciparum [1] = experiment: Antiplasmodial activity against Plasmodium falciparum assessed as inhibition of parasite LDH activity after 72 hrs; format: functional, organism-based
Procedure, shortened: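 P. falciparum ItG grown in O+ human erythrocytes in RPMI-1640 with 10% human serum and 50 µM hypoxanthine. DMSO stocks (10 mg/mL) diluted two-fold serially; culture at 2% hematocrit and 2% parasitemia incubated 72 h at 37 °C under 95% N₂/3% CO₂/2% O₂. pLDH assay read at 595 nm after 1 h; IC50 by non-linear regression, mean ± SEM, n = 4; chloroquine positive control.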

CHO = experiment: Cytotoxicity against CHO cells after 48 hrs by MTT assay; format: cell-based; conditions: Cricetulus griseus
Procedure, shortened: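 CHO cells grown in RPMI-1640 with 10% fetal calf serum, 25 mM HEPES and gentamicin, to 50% confluency, then given two-fold gradients from 10 mg/mL DMSO stocks; DMSO-only control. After 48 h, MTT (10 mg/mL) was added for 30 min, then DMSO; absorbance read at 650 nm. IC50 by non-linear regression of sigmoidal dose-response curves; four determinations, mean ± SEM.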

[2] = Ratio of IC50 for CHO cells to IC50 for Plasmodium falciparum
Plasmodium berghei [3] = experiment: Antiplasmodial activity against Plasmodium berghei […] by SYBR green 1 assay; format: functional, organism-based
Procedure, shortened: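 P. berghei blood from an infected mouse (5% parasitemia) obtained by cardiac puncture and washed 3 times in RPMI. Plated at 2% hematocrit in a two-fold compound gradient. Wells agitated at 24 h to release merozoites, then incubated a further 24 h. SYBR-Green I fluorescence read-out; IC50 from four independent determinations, mean ± SEM.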

Plasmodium falciparum [4] = experiment: Antiplasmodial activity against Plasmodium falciparum 3D7 assessed as reduction in parasitemia measured between day 1 and day 2 relative to control; format: functional, organism-based
Procedure, shortened: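 P. falciparum 3D7 cultures synchronized at mature stage on Percoll one day before the start. Set to 1% hematocrit and 2% parasitemia, treated with 40 nM or 83 nM compound, and sampled every 24 h for 4 days. Parasitemia counted on Giemsa-stained smears. Controls: uninfected RBCs, untreated cultures, sulfated β-cyclodextrin sodium salt and chloroquine.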

Plasmodium falciparum [5] = experiment: Antiplasmodial activity against Plasmodium falciparum assessed as inhibition of merozoite invasion of RBCs at 0.2 mg/ml after 48 hrs by SYBR green 1 fluorescence-based flow cytometry; format: functional, organism-based
Procedure, shortened: (§1)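 Sorbitol-synchronized ring-stage P. falciparum set to 5% parasitemia and 0.5% hematocrit, then treated for 48 h. An equal volume of RPMI-1640 with 0.2 µL/mL stock SYBR-Green was added for 1 h in the dark before flow cytometry (~200,000 events). Quadrant counts of parasitized, non-parasitized and small DNA-containing events were taken relative to total erythrocytes.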

Plasmodium falciparum [6] = experiment: Antiplasmodial activity against Plasmodium falciparum assessed as inhibition of merozoite invasion of RBCs at 20 uM after 48 hrs by SYBR green 1 fluorescence-based flow cytometry; format: functional, organism-based; procedure, shortened: as §1
Plasmodium falciparum [7] = experiment: Antiplasmodial activity against Plasmodium falciparum assessed as inhibition of parasite adherence to RBCs at 20 uM after 48 hrs by microscopic analysis; format: functional, organism-based
Plasmodium berghei [8] = experiment: Antiplasmodial activity against Plasmodium berghei infected in BALB/c mouse assessed as delay in onset of parasitemia at 60 ug/day infused once daily for 3 days by Giemsa staining relative to control; format: functional, organism-based
Procedure, shortened: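 Female Balb/c mice, 6–8 weeks old, infected with 10⁶ P. berghei on Day 0 and followed by Giemsa-stained blood films until parasites appeared. Then infused once daily for three days with 0.5 mL RPMI-1640 or compound in RPMI-1640; vehicle control 1% (v/v) DMSO in RPMI-1640; chloroquine 15 mg/kg/day as positive control. Parasitemia by Giemsa films; five mice per group.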

SMILES	IC50 (Plasmodium falciparum [1])	IC50 (CHO)	Ratio IC50 [2]	other results
Cl.Cl.c1ncn(CCCCCCCCCCCCn2cncn2)n1	19 µM	11.7 µM	0.6	–
Cl.Cl.c1cn(CCCOc2ccc(OCCCn3ccnc3)cc2)cn1	4.9 µM	50 µM	10	–
O=S(=O)(O)OC[C@H]1O[C@@H]2O[C@H]3[C@H](O)[C@@H](O)[C@@H](O[C@H]4[C@H](O)[C@@H](O)[C@@H](O[C@H]5[C@H](O)[C@@H](O)[C@@H](O[C@H]6[C@H](O)[C@@H](O)[C@@H](O[C@H]7[C@H](O)[C@@H](O)[C@@H](O[C@H]8[C@H](O)[C@@H](O)[C@@H](O[C@H]1[C@H](O)[C@H]2O)O[C@@H]8COS(=O)(=O)O)O[C@@H]7COS(=O)(=O)O)O[C@@H]6COS(=O)(=O)O)O[C@@H]5COS(=O)(=O)O)O[C@@H]4COS(=O)(=O)O)O[C@@H]3COS(=O)(=O)O	–	–	–	Activity (Plasmodium falciparum [4]): Active; inhibition (Plasmodium falciparum [5]): Active
Cl.Cl.c1cn(CCCCCCCCCCCCCn2ccnc2)cn1	0.56 µM	3 µM	5.4	–
Cl.Cl.c1cn(CCCCCCCCCCCCCCn2ccnc2)cn1	1.6 µM	4.4 µM	2.8	–
c1cn(CCCCCCCCCCCCCCCCCCCCn2ccnc2)cn1	2.5 µM	8 µM	3.2	–
c1cn(-c2ccc(-n3ccnc3)cc2)cn1	93 µM	1110 µM	12	–
c1cn(Cc2ccc(-c3ccc(Cn4ccnc4)cc3)cc2)cn1	1.7 µM	65 µM	38	–
[Br-].[Br-].c1ccc(C[n+]2ccn(-c3ccc(-c4ccc(-n5cc[n+](Cc6ccccc6)c5)cc4)cc3)c2)cc1	0.022 µM	12.1 µM	550	–
C[n+]1cn(-c2ccc(-c3ccc(-n4c[n+](C)c5ccccc54)cc3)cc2)c2ccccc21.[I-].[I-]	0.07 µM	98 µM	1400	–
Cl.Cl.c1cn(CCCCCCCCn2ccnc2)cn1	6 µM	140 µM	23	–
C[n+]1ccn(-c2ccc(-n3cc[n+](C)c3)cc2)c1.[I-].[I-]	11.2 µM	–	28	–
Cl.Cl.c1cn(CCCCCCCCCCCCn2ccnc2)cn1	4.1 µM	1.4 µM	0.3	–
c1cn(CCCCCCCCCCCCCCCCCCn2ccnc2)cn1	0.4 µM	1.2 µM	3	–
Cl.Cl.c1cn(CCCCCCCCCCn2ccnc2)cn1	9.2 µM	15 µM	1.6	–
Cl.Cl.c1cn(CCCCn2ccnc2)cn1	1070 µM	1900 µM	1.8	–
c1cn(CCCCCCCCCCCn2ccnc2)cn1	1.9 µM	20 µM	11	–
c1cn(CCCCCCCCCCCCCCCCn2ccnc2)cn1	0.65 µM	1.3 µM	2	–
c1cn(-c2ccc(-c3ccc(-n4ccnc4)cc3)cc2)cn1	3.1 µM	27 µM	9	–
O=C(Cn1cc[n+](CC(=O)c2ccc(Cl)cc2)c1)c1ccc(Cl)cc1	–	–	–	inhibition (Plasmodium falciparum [6]): inactive; IC50 (Plasmodium berghei [3]): 4.2 µM; inhibition (Plasmodium falciparum [7]): Active
O=[N+]([O-])c1ccc(C[n+]2ccn(-c3ccc(-c4ccc(-n5cc[n+](Cc6ccc([N+](=O)[O-])cc6)c5)cc4)cc3)c2)cc1.[Br-].[Br-]	0.023 µM	14 µM	609	–
Cl.Cl.c1cn(CCCCCCCCCCCCCCCn2ccnc2)cn1	0.93 µM	2.8 µM	3	–
C[n+]1ccn(-c2ccc(-c3ccc(-n4cc[n+](C)c4)cc3)cc2)c1.[I-].[I-]	0.009 µM	9 µM	1000	–

More lines, main results first:

IC50 (Plasmodium falciparum [1])	SMILES	IC50 (CHO)	Ratio IC50 [2]	other results
4.7 µM	C[n+]1ccn(CCCCCCCCn2cc[n+](C)c2)c1.[I-].[I-]	–	96	–
0.045 µM	C[n+]1ccn(CCCOc2ccc(OCCCn3cc[n+](C)c3)cc2)c1.[I-].[I-]	–	2511	IC50 (Plasmodium berghei [3]): 0.046 µM
90 µM	Cl.Cl.c1cn(CCCCCCn2ccnc2)cn1	899 µM	10	–
0.0008 µM	CCC[n+]1ccn(CCCCCCCCCCCCn2cc[n+](CCC)c2)c1.[I-].[I-]	78 µM	97500	–
0.002 µM	C[n+]1ccn(CCCCCCCCCCCCCCCn2cc[n+](C)c2)c1.[I-].[I-]	1.2 µM	600	–
0.0032 µM	C[n+]1ccn(CCCCCCCCCCCCCCn2cc[n+](C)c2)c1.[I-].[I-]	11 µM	3438	–
0.18 µM	C[n+]1ccn(Cc2ccc(-c3ccc(Cn4cc[n+](C)c4)cc3)cc2)c1.[I-].[I-]	–	694	–
2.6 µM	C[n+]1ccn(CCCCCCn2cc[n+](C)c2)c1.[I-].[I-]	–	56	–
0.0021 µM	C[n+]1ccn(CCCCCCCCCCCCCCCCCCCCn2cc[n+](C)c2)c1.[I-].[I-]	1.4 µM	667	–
0.006 µM	C[n+]1ccn(CCCCCCCCCCCCn2cc[n+](C)c2)c1.[I-].[I-]	26 µM	4333	inhibition (Plasmodium falciparum [6]): inactive; inhibition (Plasmodium falciparum [7]): Active
0.012 µM	CC[n+]1ccn(CCCCCCCCCCCCn2cc[n+](CC)c2)c1.[I-].[I-]	34 µM	2833	IC50 (Plasmodium berghei [3]): 0.12 µM
0.0005 µM	C[n+]1ccn(CCCCCCCCCCCCCCCCn2cc[n+](C)c2)c1.[I-].[I-]	2.7 µM	5400	–
0.0009 µM	C[n+]1ccn(CCCCCCCCCCCCCCCCCCn2cc[n+](C)c2)c1.[I-].[I-]	1.4 µM	1556	–
0.082 µM	C[n+]1ccn(CCCCCCCCCCn2cc[n+](C)c2)c1.[I-].[I-]	57 µM	695	–
67 µM	C[n+]1ccn(CCCCn2cc[n+](C)c2)c1.[I-].[I-]	–	1.8	–
0.007 µM	C[n+]1ccn(CCCCCCCCCCCCCn2cc[n+](C)c2)c1.[I-].[I-]	51 µM	7286	Activity (Plasmodium berghei [8]): Active
0.0061 µM	C[n+]1ccn(CCCCCCCCCCCn2cc[n+](C)c2)c1.[I-].[I-]	42 µM	6885	IC50 (Plasmodium berghei [3]): 0.05 µM
